Consider ten molecules from ChEMBL document CHEMBL3769317, “Aminothiazoles as Potent and Selective Sirt2 Inhibitors: A Structure-Activity Relationship Study” (J Med Chem, 2016).

Counter-ions that a name gives are not always drawn. The source made the active and inactive calls. The rule behind the calls is not given here. Where a SMILES comes first, the peptide text is derived from it. Bridges are numbered along the chain shown (N, C = ends). The star is where a group is joined. Tfa = O=C(C(F)(F)F)* Some results are limits rather than exact numbers.

Assay [1] deals with T1, NAD-dependent protein deacetylase sirtuin-1 (Homo sapiens, UniProt Q96EB6).
T1 sequence (Q96EB6 whole entry): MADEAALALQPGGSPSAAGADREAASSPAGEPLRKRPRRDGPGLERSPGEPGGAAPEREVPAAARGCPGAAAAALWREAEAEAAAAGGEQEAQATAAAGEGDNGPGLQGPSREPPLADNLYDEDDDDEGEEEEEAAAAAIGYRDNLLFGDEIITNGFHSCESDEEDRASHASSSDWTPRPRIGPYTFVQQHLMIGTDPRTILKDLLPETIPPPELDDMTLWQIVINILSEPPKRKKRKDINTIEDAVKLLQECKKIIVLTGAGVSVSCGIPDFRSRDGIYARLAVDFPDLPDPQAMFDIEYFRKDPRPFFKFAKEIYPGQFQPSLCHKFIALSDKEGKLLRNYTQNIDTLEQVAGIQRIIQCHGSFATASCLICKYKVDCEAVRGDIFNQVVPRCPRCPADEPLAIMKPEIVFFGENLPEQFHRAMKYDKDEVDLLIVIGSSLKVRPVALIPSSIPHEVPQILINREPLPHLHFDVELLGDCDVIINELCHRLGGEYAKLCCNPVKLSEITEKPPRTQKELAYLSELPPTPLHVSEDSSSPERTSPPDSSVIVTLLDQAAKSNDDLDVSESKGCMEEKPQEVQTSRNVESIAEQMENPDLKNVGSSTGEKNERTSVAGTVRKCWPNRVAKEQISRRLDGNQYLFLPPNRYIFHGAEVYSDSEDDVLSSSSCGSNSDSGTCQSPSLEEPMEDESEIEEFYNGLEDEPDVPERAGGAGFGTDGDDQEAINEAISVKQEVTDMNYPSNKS
Kind of assay: Inhibition of human SIRT1 by fluorometric assay. The procedure, abridged:
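Fluorescence-based homogeneous assay with ZMAL (Cbz-Lys(acetyl)-AMC) substrate at 10,5 µM final and NAD+ at 500 µM final, in Tris/NaCl/KCl buffer pH 8.0 with 5% (v/v) DMSO final. Incubated 4 h at 37 °C, then stopped with trypsin/nicotinamide for 20 min at 37 °C. Read at ex 390/em 460 nm against no-inhibitor controls, at least duplicates.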

In assay [2] the target is T1, NAD-dependent protein deacetylase sirtuin-1. Kind of assay: Inhibition of GST-tagged human SIRT1 (133 to 747 amino acids) using ZMAL as substrate after 4 hrs by fluorescence-based microplate reader method.
In assay [3] the target is T2, NAD-dependent protein deacetylase sirtuin-1 (Homo sapiens) (UniProt Q96EB6).
T2 sequence (whole entry): T1 sequence (Q96EB6 whole entry)
Put plainly: Inhibition of GST-tagged human SIRT1 (133 to 747 amino acids) using ZMAL as substrate at 200 uM after 4 hrs by fluorescence-based microplate reader method.

The target of assay [4] is T3, NAD-dependent protein deacetylase sirtuin-2 (Homo sapiens, UniProt Q8IXJ6).
T3 sequence (Q8IXJ6 whole entry): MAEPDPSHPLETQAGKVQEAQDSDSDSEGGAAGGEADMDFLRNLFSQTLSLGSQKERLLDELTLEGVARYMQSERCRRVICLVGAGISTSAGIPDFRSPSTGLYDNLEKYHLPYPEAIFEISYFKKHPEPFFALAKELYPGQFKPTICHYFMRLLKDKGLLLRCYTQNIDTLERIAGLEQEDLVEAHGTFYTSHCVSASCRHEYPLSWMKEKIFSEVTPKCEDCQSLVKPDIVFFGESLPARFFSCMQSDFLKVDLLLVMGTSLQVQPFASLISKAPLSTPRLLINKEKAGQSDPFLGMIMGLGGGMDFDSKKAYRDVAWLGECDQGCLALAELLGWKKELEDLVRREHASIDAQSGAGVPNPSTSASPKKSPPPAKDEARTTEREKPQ
Kind of assay: Inhibition of human SIRT2.

The target in assay [5] is T4, NAD-dependent protein deacetylase sirtuin-2 (Homo sapiens) (UniProt Q8IXJ6).
T4 sequence (whole entry): T3 sequence (Q8IXJ6 whole entry)
Put plainly: Inhibition of N-terminal his6-tagged human SIRT2 (25 to 389 amino acids) using ZMAL as substrate at 250 uM after 4 hrs by fluorescence-based microplate reader method. The procedure, abridged: (§1)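 Fluorogenic deacetylation assay: hSirt1 133-747 or hSirt2 25-389 in 50 mM Tris, 137 mM NaCl, 2.7 mM KCl, pH 8.0, with NAD+ 500 µM and ZMAL (Cbz-Lys(acetyl)-AMC) 10,5 µM final, inhibitor in DMSO (5% v/v final). Control conversion kept near 15-30%. 4 h at 37 °C, then trypsin/nicotinamide stop for 20 min at 37 °C. Fluorescence read at 390/460 nm. % inhibition taken against no-inhibitor controls. At least duplicates.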

In assay [6] the target is T3, NAD-dependent protein deacetylase sirtuin-2. Put plainly: Inhibition of human SIRT2 using RHKK(Ac)-AMC as substrate preincubated for 10 mins followed by substrate addition by fluorescence assay.
Assay [7] has as its target T1, NAD-dependent protein deacetylase sirtuin-1. Kind of assay: Inhibition of human SIRT1 using RHKK(Ac)-AMC as substrate preincubated for 10 mins followed by substrate addition by fluorescence assay.
Assay [8] has as its target T4, NAD-dependent protein deacetylase sirtuin-2 (Homo sapiens). Kind of assay: Inhibition of N-terminal his6-tagged human SIRT2 (25 to 389 amino acids) using ZMAL as substrate at 10 uM after 4 hrs by fluorescence-based microplate reader method. Summed up: as §1
For assay [9] the target is unchanged. Put plainly: Inhibition of N-terminal his6-tagged human SIRT2 (25 to 389 amino acids) using ZMAL as substrate at 50 uM after 4 hrs by fluorescence-based microplate reader method. The procedure, abridged:
as §1

For assay [10] the target is unchanged. Put plainly: Inhibition of N-terminal his6-tagged human SIRT2 (25 to 389 amino acids) using ZMAL as substrate at 500 uM after 4 hrs by fluorescence-based microplate reader method. The procedure, abridged:
as §1

Assay [11] shares this target. Put plainly: Inhibition of SIRT2 in human HeLa cells assessed as tubulin acetylation at 10 uM after 1 hr by Western blotting method. It is filed as cell-based. Summed up: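 HeLa cells grown in high-glucose DMEM with 10% FCS and kanamycin at 37 °C, 5% CO2. 1.5 x 10^4 cells per well were plated overnight, then exposed to compound for 1 h from 10 mM DMSO stocks, with DMSO vehicle controls. Cells were lysed in reducing sample buffer and run on SDS-PAGE/PVDF. Blots were probed for acetyl-α-tubulin Lys40 (6-11B-1) and then GAPDH. Values were normalized to the mean control on the same blot.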
Background: A western blot detects proteins with antibodies after separation by electrophoresis.

For assay [12], the target named is T3, NAD-dependent protein deacetylase sirtuin-2. Kind of assay: Inhibition of N-terminal his6-tagged human SIRT2 (25 to 389 amino acids) using ZMAL as substrate after 4 hrs by fluorescence-based microplate reader method.
The target in assay [13] is T4, NAD-dependent protein deacetylase sirtuin-2 (Homo sapiens). Kind of assay: Inhibition of SIRT2 in human HeLa cells assessed as tubulin hyperacetylation at 10 uM after 1 hr by DAPI staining-based immunofluorescence microscopy relative to control. The assay is classed as cell-based. Summed up:
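HeLa cells, 0.5 x 10^4 per 12 mm coverslip, were plated overnight, then exposed for 1 h to 10 µM compound added from 10 mM DMSO stocks, with DMSO vehicle controls. The microtubule network was immunostained for acetylation and nuclei were counterstained with DAPI, followed by immunofluorescence microscopy.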

As a reminder, the IC50 is the concentration that gives 50% inhibition. Read a high IC50 as weaker potency. The molecule `N#C/C(=C/c1ccc(-c2cc(Cl)ccc2Cl)o1)C(=O)Nc1cccc2ncccc12` displayed an IC50 in [1] greater than 40000 nM.
A word on the inhibition: it is the drop in the measured response relative to a control, in per cent. On to `Cc1cc(C)nc(SCC(=O)Nc2ncc(Cc3cccc4ccccc34)s2)n1`, for which, in [2], the IC50 was greater than 50000 nM. The same molecule had an inhibition in assay [3] of less than 10%.
Take `CC(C)[C@@H]1NC(=O)[C@H](Cc2c[nH]cn2)NC(=O)[C@H](Cc2ccc(O)cc2)NC(=O)[C@H]([C@@H](C)O)NC(=O)[C@H](Cc2c[nH]cn2)NC(=O)[C@H](Cc2ccc(O)cc2)NC(=O)CSC[C@@H](C(N)=O)NC(=O)[C@H](Cc2ccc(O)cc2)NC(=O)[C@H](Cc2ccc(O)cc2)NC(=O)[C@H](CC(N)=O)NC(=O)[C@H]([C@@H](C)O)NC(=O)[C@H](CCCNC(=N)N)NC(=O)[C@H](CCCNC(=N)N)NC(=O)[C@H](CCCCNC(=O)C(F)(F)F)NC1=O` ({CH2CO}-YHTYHVK(Tfa)RRTNYYC-NH2; thioether N-14): in assay [4], the IC50 turned out to be 1 nM.
As to `Cc1cc(C)nc(SCC(=O)Nc2ncc(C)s2)n1`, the inhibition was 24% in assay [5] and less than 10% in assay [3].
`COc1ccc2ccccc2c1Cn1cnc2sc3c(c2c1=O)CCC(NCc1cccnc1)C3` (stereo not drawn): the IC50 in assay [6] was 1450 nM; in assay [7], greater than 100000 nM.
As for `CCCCCC(=O)Nc1ncc(Cc2cccc3ccccc23)s1`, the inhibition in assay [8] was less than 10%; in assay [9], 48%; in assay [10] it was 77%; in assay [3], less than 10%.
As to `Cc1cc(C)nc(SCC(=O)Nc2ncc(Cc3cccc4ccc(Cl)cc34)s2)n1`, the inhibition result in [11] and in assay [13] was “Active” each time. The molecule further gave an IC50 in [12] of 180 nM. In [3], this molecule showed an inhibition of 29%.
On to `CC(=O)Nc1ncc(Cc2cccc3ccccc23)s1`, for which the inhibition was less than 10% in assay [9], 84% in assay [10] and less than 10% in assay [3].
Regarding `Cc1cc(C)nc(SCC(=O)Nc2nnc(-c3ccccc3)s2)n1`, the inhibition is 20% in assay [9] and less than 10% in assay [3].
For the molecule `CCc1cc(CC)nc(SCC(=O)Nc2ncc(Cc3ccc(-c4ccccc4)cc3)s2)n1`, the inhibition in assay [9] is 31%; in [3] it was 10%.
